# Laboratory results taken from ChEMBL document CHEMBL4680371, “Design and Structure-Activity Relationship of a Potent Furin Inhibitor Derived from Influenza Hemagglutinin” (ACS Med Chem Lett, 2021).
# Where a SMILES comes first, the peptide text is derived from it. Bridges are numbered along the chain shown (N, C = ends). [ ]: non-standard residue; d: D form. Abu = CC[C@H](N)C(=O)O; Aib = CC(C)(N)C(=O)O
# Biological target: Furin (Homo sapiens, UniProt P09958)
# Assay: Inhibition of recombinant soluble human furin using pyroGlu-Arg-Thr-Lys-Arg-methyl-coumaryl-7-amide as substrate measured after 1 hr
# Procedure, shortened: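 Soluble human recombinant furin was tested in a competitive kinetic assay. Ki is reported as the mean ± SD of at least two independent experiments.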
# Chain of Furin (P09958 whole entry): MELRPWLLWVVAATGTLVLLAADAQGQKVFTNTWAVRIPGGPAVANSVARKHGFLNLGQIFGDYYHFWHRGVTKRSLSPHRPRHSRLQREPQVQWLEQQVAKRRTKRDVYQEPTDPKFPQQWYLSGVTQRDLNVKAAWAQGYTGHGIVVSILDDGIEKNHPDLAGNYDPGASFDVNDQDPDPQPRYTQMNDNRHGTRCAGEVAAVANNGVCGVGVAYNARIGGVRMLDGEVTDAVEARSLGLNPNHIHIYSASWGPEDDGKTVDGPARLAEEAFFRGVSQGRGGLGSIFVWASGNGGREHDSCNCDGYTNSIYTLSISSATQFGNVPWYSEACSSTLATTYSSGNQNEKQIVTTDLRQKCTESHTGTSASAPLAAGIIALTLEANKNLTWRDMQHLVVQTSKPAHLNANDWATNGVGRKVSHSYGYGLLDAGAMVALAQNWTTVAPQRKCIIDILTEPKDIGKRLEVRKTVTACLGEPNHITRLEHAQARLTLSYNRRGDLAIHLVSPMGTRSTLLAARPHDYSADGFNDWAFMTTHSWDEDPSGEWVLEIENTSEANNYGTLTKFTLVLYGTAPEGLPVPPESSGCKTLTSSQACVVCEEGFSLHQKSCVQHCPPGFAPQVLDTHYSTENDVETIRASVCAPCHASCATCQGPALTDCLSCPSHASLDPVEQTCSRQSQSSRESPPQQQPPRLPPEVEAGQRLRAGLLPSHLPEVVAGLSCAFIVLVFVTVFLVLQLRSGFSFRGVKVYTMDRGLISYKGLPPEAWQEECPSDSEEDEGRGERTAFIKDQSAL
row,Structure (SMILES),Ki
1,CC(=O)N[C@@H](CCCNC(=N)N)C(=O)N[C@@H](C)C(=O)N[C@@H](CCCCN)C(=O)N[C@@H](CCCNC(=N)N)C(=O)N[C@@H](CCCNC(=N)N)C(=O)N[C@@H](CCCCN)C(=O)N[C@@H](CCCCN)C(=O)N[C@@H](CCCNC(=N)N)C(=O)N[C@H](C(N)=O)[C@@H](C)O,15 nM
2,CC(=O)N[C@@H](CCCNC(=N)N)C(=O)N[C@@H](C)C(=O)N1CCC[C@H]1C(=O)N[C@@H](CCCNC(=N)N)C(=O)N[C@@H](CCCNC(=N)N)C(=O)N[C@@H](CCCCN)C(=O)N[C@@H](CCCCN)C(=O)N[C@@H](CCCNC(=N)N)C(=O)N[C@H](C(N)=O)[C@@H](C)O,21 nM
3,CC(=O)N[C@@H](CCCNC(=N)N)C(=O)N[C@@H](Cc1c[nH]cn1)C(=O)N[C@@H](CCCNC(=N)N)C(=O)N[C@@H](CCCNC(=N)N)C(=O)N[C@@H](CCCNC(=N)N)C(=O)N[C@@H](CCCCN)C(=O)N[C@@H](CCCCN)C(=O)N[C@@H](CCCNC(=N)N)C(=O)N[C@H](C(N)=O)[C@@H](C)O,21 nM
4,CC(=O)N[C@@H](CC(C)C)C(=O)N[C@@H](C)C(=O)N[C@@H](CCCNC(=N)N)C(=O)N[C@@H](CCCNC(=N)N)C(=O)N[C@@H](CCCNC(=N)N)C(=O)N[C@@H](CCCCN)C(=O)N[C@@H](CCCCN)C(=O)N[C@@H](CCCNC(=N)N)C(=O)N[C@H](C(N)=O)[C@@H](C)O,12 nM
5,CC(=O)N[C@@H](CCCNC(=N)N)C(=O)N[C@@H](C)C(=O)N[C@@H](CCCNC(=N)N)C(=O)N[C@@H](CCC(=O)O)C(=O)N[C@@H](CCCNC(=N)N)C(=O)N[C@@H](CCCCN)C(=O)N[C@@H](CCCCN)C(=O)N[C@@H](CCCNC(=N)N)C(=O)N[C@H](C(N)=O)[C@@H](C)O,55 nM
6,CCCC[C@H](NC(=O)[C@H](CCCNC(=N)N)NC(=O)[C@H](C)NC(=O)[C@H](CCCNC(=N)N)NC(C)=O)C(=O)N[C@@H](CCCNC(=N)N)C(=O)N[C@@H](CCCCN)C(=O)N[C@@H](CCCCN)C(=O)N[C@@H](CCCNC(=N)N)C(=O)N[C@H](C(N)=O)[C@@H](C)O,19 nM
7,CC[C@H](C)[C@H](NC(=O)[C@H](CCCNC(=N)N)NC(=O)[C@H](C)NC(=O)CNC(C)=O)C(=O)N[C@@H](CCCNC(=N)N)C(=O)N[C@@H](CCCCN)C(=O)N[C@@H](CCCCN)C(=O)N[C@@H](CCCNC(=N)N)C(=O)N[C@H](C(N)=O)[C@@H](C)O (Ac-GARIRKKRT-NH2),9 nM
8,CC(=O)N[C@@H](CCCNC(=N)N)C(=O)N[C@@H](Cc1ccc(O)cc1)C(=O)N[C@@H](CCCNC(=N)N)C(=O)N[C@@H](CCCNC(=N)N)C(=O)N[C@@H](CCCNC(=N)N)C(=O)N[C@@H](CCCCN)C(=O)N[C@@H](CCCCN)C(=O)N[C@@H](CCCNC(=N)N)C(=O)N[C@H](C(N)=O)[C@@H](C)O,24 nM
9,CSCC[C@H](NC(=O)[C@H](C)NC(=O)[C@H](CCCNC(=N)N)NC(C)=O)C(=O)N[C@@H](CCCNC(=N)N)C(=O)N[C@@H](CCCNC(=N)N)C(=O)N[C@@H](CCCCN)C(=O)N[C@@H](CCCCN)C(=O)N[C@@H](CCCNC(=N)N)C(=O)N[C@H](C(N)=O)[C@@H](C)O,31 nM
10,CC[C@H](C)[C@H](NC(=O)[C@H](CCCNC(=N)N)NC(=O)[C@H](C)NC(=O)[C@@H](NC(C)=O)C(C)C)C(=O)N[C@@H](CCCNC(=N)N)C(=O)N[C@@H](CCCCN)C(=O)N[C@@H](CCCCN)C(=O)N[C@@H](CCCNC(=N)N)C(=O)N[C@H](C(N)=O)[C@@H](C)O (Ac-VARIRKKRT-NH2),10 nM
11,CC(=O)N[C@@H](CCCNC(=N)N)C(=O)N[C@@H](C)C(=O)N[C@@H](CCCNC(=N)N)C(=O)N[C@@H](Cc1c[nH]c2ccccc12)C(=O)N[C@@H](CCCNC(=N)N)C(=O)N[C@@H](CCCCN)C(=O)N[C@@H](CCCCN)C(=O)N[C@@H](CCCNC(=N)N)C(=O)N[C@H](C(N)=O)[C@@H](C)O,47 nM
12,CC(=O)N[C@H](C(=O)N[C@@H](C)C(=O)N[C@@H](CCCNC(=N)N)C(=O)N[C@@H](CCCNC(=N)N)C(=O)N[C@@H](CCCNC(=N)N)C(=O)N[C@@H](CCCCN)C(=O)N[C@@H](CCCCN)C(=O)N[C@@H](CCCNC(=N)N)C(=O)N[C@H](C(N)=O)[C@@H](C)O)[C@@H](C)O,10 nM
13,CC(=O)N[C@@H](CCCNC(=N)N)C(=O)N[C@@H](C)C(=O)N[C@@H](CC(C)C)C(=O)N[C@@H](CCCNC(=N)N)C(=O)N[C@@H](CCCNC(=N)N)C(=O)N[C@@H](CCCCN)C(=O)N[C@@H](CCCCN)C(=O)N[C@@H](CCCNC(=N)N)C(=O)N[C@H](C(N)=O)[C@@H](C)O,14 nM
14,CC[C@H](NC(C)=O)C(=O)N[C@@H](C)C(=O)N[C@@H](CCCNC(=N)N)C(=O)N[C@H](C(=O)N[C@@H](CCCNC(=N)N)C(=O)N[C@@H](CCCCN)C(=O)N[C@@H](CCCCN)C(=O)N[C@@H](CCCNC(=N)N)C(=O)N[C@H](C(N)=O)[C@@H](C)O)[C@@H](C)CC (Ac-[Abu]ARIRKKRT-NH2),6 nM
15,CSCC[C@H](NC(=O)[C@H](CCCNC(=N)N)NC(=O)[C@H](C)NC(=O)[C@H](CCCNC(=N)N)NC(C)=O)C(=O)N[C@@H](CCCNC(=N)N)C(=O)N[C@@H](CCCCN)C(=O)N[C@@H](CCCCN)C(=O)N[C@@H](CCCNC(=N)N)C(=O)N[C@H](C(N)=O)[C@@H](C)O,16 nM
16,CC(=O)N[C@@H](CCCNC(=N)N)C(=O)N[C@@H](C)C(=O)N[C@@H](CCCNC(=N)N)C(=O)N1CCC[C@H]1C(=O)N[C@@H](CCCNC(=N)N)C(=O)N[C@@H](CCCCN)C(=O)N[C@@H](CCCCN)C(=O)N[C@@H](CCCNC(=N)N)C(=O)N[C@H](C(N)=O)[C@@H](C)O,8 nM

row,Structure (SMILES),Ki
1,CC[C@H](C)[C@H](NC(=O)[C@H](CCCNC(=N)N)NC(=O)[C@H](C)NC(=O)[C@H](CO)NC(C)=O)C(=O)N[C@@H](CCCNC(=N)N)C(=O)N[C@@H](CCCCN)C(=O)N[C@@H](CCCCN)C(=O)N[C@@H](CCCNC(=N)N)C(=O)N[C@H](C(N)=O)[C@@H](C)O (Ac-SARIRKKRT-NH2),8 nM
2,CC(=O)N[C@@H](CCCNC(=N)N)C(=O)N[C@@H](C)C(=O)N[C@@H](Cc1c[nH]c2ccccc12)C(=O)N[C@@H](CCCNC(=N)N)C(=O)N[C@@H](CCCNC(=N)N)C(=O)N[C@@H](CCCCN)C(=O)N[C@@H](CCCCN)C(=O)N[C@@H](CCCNC(=N)N)C(=O)N[C@H](C(N)=O)[C@@H](C)O,97 nM
3,CC(=O)N[C@@H](CCCNC(=N)N)C(=O)N[C@@H](C)C(=O)N[C@@H](C)C(=O)N[C@@H](CCCNC(=N)N)C(=O)N[C@@H](CCCNC(=N)N)C(=O)N[C@@H](CCCCN)C(=O)N[C@@H](CCCCN)C(=O)N[C@@H](CCCNC(=N)N)C(=O)N[C@H](C(N)=O)[C@@H](C)O,23 nM
4,CC(=O)N[C@@H](CCCNC(=N)N)C(=O)N[C@@H](C)C(=O)N[C@@H](CCCNC(=N)N)C(=O)N[C@@H](Cc1c[nH]cn1)C(=O)N[C@@H](CCCNC(=N)N)C(=O)N[C@@H](CCCCN)C(=O)N[C@@H](CCCCN)C(=O)N[C@@H](CCCNC(=N)N)C(=O)N[C@H](C(N)=O)[C@@H](C)O,22 nM
5,CC(=O)N[C@@H](CCCNC(=N)N)C(=O)N[C@@H](CC(N)=O)C(=O)N[C@@H](CCCNC(=N)N)C(=O)N[C@@H](CCCNC(=N)N)C(=O)N[C@@H](CCCNC(=N)N)C(=O)N[C@@H](CCCCN)C(=O)N[C@@H](CCCCN)C(=O)N[C@@H](CCCNC(=N)N)C(=O)N[C@H](C(N)=O)[C@@H](C)O,20 nM
6,CC(=O)N[C@@H](CCCNC(=N)N)C(=O)N[C@@H](C)C(=O)N[C@@H](CCCNC(=N)N)C(=O)N[C@H]1CCCCNC(=O)[C@H](CCCNC(=N)N)NC(=O)[C@H](CCCCN)NC(=O)[C@H](CCCCN)NC(=O)[C@H](CCCNC(=N)N)NC(=O)[C@H]([C@@H](C)O)NC1=O (Ac-RARKTRKKR; lactam 4-C),2500 nM
7,CC(=O)N[C@@H](CCCNC(=N)N)C(=O)N[C@@H](C)C(=O)N[C@@H](CCC(N)=O)C(=O)N[C@@H](CCCNC(=N)N)C(=O)N[C@@H](CCCNC(=N)N)C(=O)N[C@@H](CCCCN)C(=O)N[C@@H](CCCCN)C(=O)N[C@@H](CCCNC(=N)N)C(=O)N[C@H](C(N)=O)[C@@H](C)O,20 nM
8,CSCC[C@H](NC(=O)[C@H](CCCNC(=N)N)NC(C)=O)C(=O)N[C@@H](CCCNC(=N)N)C(=O)N[C@@H](CCCNC(=N)N)C(=O)N[C@@H](CCCNC(=N)N)C(=O)N[C@@H](CCCCN)C(=O)N[C@@H](CCCCN)C(=O)N[C@@H](CCCNC(=N)N)C(=O)N[C@H](C(N)=O)[C@@H](C)O,38 nM
9,CC[C@H](C)[C@H](NC(=O)[C@H](CCCNC(=N)N)NC(=O)[C@H](C)NC(=O)C(C)(C)NC(C)=O)C(=O)N[C@@H](CCCNC(=N)N)C(=O)N[C@@H](CCCCN)C(=O)N[C@@H](CCCCN)C(=O)N[C@@H](CCCNC(=N)N)C(=O)N[C@H](C(N)=O)[C@@H](C)O (Ac-[Aib]ARIRKKRT-NH2),13 nM
10,CC[C@H](C)[C@@H](NC(=O)[C@H](CCCNC(=N)N)NC(=O)[C@H](C)NC(=O)[C@H](CCCNC(=N)N)NC(C)=O)C(=O)N[C@@H](CCCNC(=N)N)C(=O)N[C@@H](CCCCN)C(=O)N[C@@H](CCCCN)C(=O)N[C@@H](CCCNC(=N)N)C(=O)N[C@H](C(N)=O)[C@@H](C)O,240 nM
11,CC(=O)N[C@@H](CCCCN)C(=O)N[C@@H](C)C(=O)N[C@@H](CCCNC(=N)N)C(=O)N[C@@H](CCCNC(=N)N)C(=O)N[C@@H](CCCNC(=N)N)C(=O)N[C@@H](CCCCN)C(=O)N[C@@H](CCCCN)C(=O)N[C@@H](CCCNC(=N)N)C(=O)N[C@H](C(N)=O)[C@@H](C)O,13 nM
12,CC(=O)N[C@@H](CCCNC(=N)N)C(=O)N[C@@H](C)C(=O)N[C@H](C(=O)N[C@@H](CCCNC(=N)N)C(=O)N[C@@H](CCCNC(=N)N)C(=O)N[C@@H](CCCCN)C(=O)N[C@@H](CCCCN)C(=O)N[C@@H](CCCNC(=N)N)C(=O)N[C@H](C(N)=O)[C@@H](C)O)C(C)C,21 nM
13,CC(=O)NCC(=O)N[C@@H](C)C(=O)N[C@@H](CCCNC(=N)N)C(=O)N[C@@H](CCCNC(=N)N)C(=O)N[C@@H](CCCNC(=N)N)C(=O)N[C@@H](CCCCN)C(=O)N[C@@H](CCCCN)C(=O)N[C@@H](CCCNC(=N)N)C(=O)N[C@H](C(N)=O)[C@@H](C)O,11 nM
14,CC(=O)N[C@@H](CCCNC(=N)N)C(=O)N[C@@H](C)C(=O)N[C@@H](CCCNC(=N)N)C(=O)N[C@@H](Cc1ccc(O)cc1)C(=O)N[C@@H](CCCNC(=N)N)C(=O)N[C@@H](CCCCN)C(=O)N[C@@H](CCCCN)C(=O)N[C@@H](CCCNC(=N)N)C(=O)N[C@H](C(N)=O)[C@@H](C)O,35 nM
15,CC(=O)N[C@H](CO)C(=O)N[C@@H](C)C(=O)N[C@@H](CCCNC(=N)N)C(=O)N[C@@H](CCCNC(=N)N)C(=O)N[C@@H](CCCNC(=N)N)C(=O)N[C@@H](CCCCN)C(=O)N[C@@H](CCCCN)C(=O)N[C@@H](CCCNC(=N)N)C(=O)N[C@H](C(N)=O)[C@@H](C)O,11 nM
